ChEMBL document CHEMBL3585325, “Discovery of (1R,2S)-2-{[(2,4-Dimethylpyrimidin-5-yl)oxy]methyl}-2-(3-fluorophenyl)-N-(5-fluoropyridin-2-yl)cyclopropanecarboxamide (E2006): A Potent and Efficacious Oral Orexin Receptor Antagonist” (J Med Chem, 2015)
≈ marks a conversion by molar mass, not a printed value.

Columns and labels:
Orexin receptor type 2 = biological target: T1, Orexin receptor type 2 (Homo sapiens, UniProt O43614); test: Binding affinity to human OX2R by radioligand displacement binding assay
T1 sequence (O43614 whole entry): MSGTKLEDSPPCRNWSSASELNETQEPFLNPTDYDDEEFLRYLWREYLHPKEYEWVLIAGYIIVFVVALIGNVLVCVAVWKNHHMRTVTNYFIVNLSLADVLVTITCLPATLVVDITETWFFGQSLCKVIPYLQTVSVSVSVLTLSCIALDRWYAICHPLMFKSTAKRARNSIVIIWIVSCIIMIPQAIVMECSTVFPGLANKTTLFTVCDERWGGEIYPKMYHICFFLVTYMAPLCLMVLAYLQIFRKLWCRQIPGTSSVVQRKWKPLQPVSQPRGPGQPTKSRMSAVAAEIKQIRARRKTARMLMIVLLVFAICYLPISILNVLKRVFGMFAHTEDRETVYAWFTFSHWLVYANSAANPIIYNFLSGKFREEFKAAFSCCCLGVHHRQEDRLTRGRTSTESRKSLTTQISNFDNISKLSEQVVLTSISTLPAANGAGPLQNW

[1] = biological target: T2, Orexin/Hypocretin receptor type 1 (Homo sapiens, UniProt O43613); test: Binding affinity to human OX1R by radioligand displacement binding assay
T2 sequence (O43613 whole entry): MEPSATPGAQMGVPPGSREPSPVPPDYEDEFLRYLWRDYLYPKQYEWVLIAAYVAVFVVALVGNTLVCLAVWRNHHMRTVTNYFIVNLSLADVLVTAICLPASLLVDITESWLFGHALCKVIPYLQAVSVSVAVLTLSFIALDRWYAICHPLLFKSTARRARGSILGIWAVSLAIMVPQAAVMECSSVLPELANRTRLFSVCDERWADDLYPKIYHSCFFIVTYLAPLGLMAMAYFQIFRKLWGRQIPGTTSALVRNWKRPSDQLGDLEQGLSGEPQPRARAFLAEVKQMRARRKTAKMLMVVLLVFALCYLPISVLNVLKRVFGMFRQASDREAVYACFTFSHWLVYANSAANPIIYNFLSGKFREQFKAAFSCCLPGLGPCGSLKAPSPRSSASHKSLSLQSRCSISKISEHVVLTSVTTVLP
Outline: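 Ki values come from single experiments run in triplicate.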

CYP3A = CYP3A (Homo sapiens, UniProt P08684+P20815+P24462+Q9HB55); test: Time dependent inhibition of CYP3A in human liver microsomes assessed as enzyme activity using midazolam as substrate at 10 uM incubated for 30 mins prior to substrate addition for 10 mins by LC-MS/MS analysis; format: ADME; parameters: scale not given: the % may be the effect or the level left; settings: probe midazolam, read-out: Activity
Outline: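 Test compound at 10 μM preincubated 30 min at 37 °C with human liver microsomes (0.2 mg/mL), with or without an NADPH-generating system. Mixture then diluted 10-fold into a marker-substrate cocktail plus NADPH system and incubated 10 min at 37 °C. Midazolam served as the CYP3A probe. Metabolites measured by LC−MS/MS. Result is the residual activity with NADPH relative to without, as % of control.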

[2] = Activity at P-gp (unknown origin) assessed as corrected flux ratio; format: ADME; settings: human
Outline: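 Reported as corrected flux ratio, i.e. the MDR1 flux ratio divided by the PK1 flux ratio.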

[3] = Aqueous solubility of the compound in Dulbecco's phosphate buffered saline at pH 7.4 by DMSO solution precipitation method; format: physicochemical
Outline: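 Solubility in Dulbecco's PBS at pH 7.4, measured at room temperature by precipitation from a DMSO solution.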

Mus musculus = test: Sleep promoting activity in C57BL/6NCrlCrlj mouse assessed as reduction in wakefulness time at 30 mg/kg, po administered immediately prior to beginning of dark cycle measured during first 3 hrs after drug administration by electroencephalogram/electromyogram analysis (reference value: 116.7 min); format: functional
Outline: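 Male C57BL/6NCrlCrlj mice implanted with EEG/EMG electrodes were dosed orally in 10% Cremophor EL, 5% DMSO in saline just before lights-off (ZT12) and recorded from ZT12 to ZT20. Group sizes were n=6 dosed and n=7 vehicle. Stages were scored by software with blinded visual confirmation; cumulative first-3-h times are mean with SEM. Dunnett's test was run after one-way ANOVA.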

[4] = biological target: Voltage-gated inwardly rectifying potassium channel KCNH2 (Homo sapiens, UniProt Q12809); test: Inhibition of human ERG
Voltage-gated inwardly rectifying potassium channel KCNH2, sequence (Q12809 whole entry): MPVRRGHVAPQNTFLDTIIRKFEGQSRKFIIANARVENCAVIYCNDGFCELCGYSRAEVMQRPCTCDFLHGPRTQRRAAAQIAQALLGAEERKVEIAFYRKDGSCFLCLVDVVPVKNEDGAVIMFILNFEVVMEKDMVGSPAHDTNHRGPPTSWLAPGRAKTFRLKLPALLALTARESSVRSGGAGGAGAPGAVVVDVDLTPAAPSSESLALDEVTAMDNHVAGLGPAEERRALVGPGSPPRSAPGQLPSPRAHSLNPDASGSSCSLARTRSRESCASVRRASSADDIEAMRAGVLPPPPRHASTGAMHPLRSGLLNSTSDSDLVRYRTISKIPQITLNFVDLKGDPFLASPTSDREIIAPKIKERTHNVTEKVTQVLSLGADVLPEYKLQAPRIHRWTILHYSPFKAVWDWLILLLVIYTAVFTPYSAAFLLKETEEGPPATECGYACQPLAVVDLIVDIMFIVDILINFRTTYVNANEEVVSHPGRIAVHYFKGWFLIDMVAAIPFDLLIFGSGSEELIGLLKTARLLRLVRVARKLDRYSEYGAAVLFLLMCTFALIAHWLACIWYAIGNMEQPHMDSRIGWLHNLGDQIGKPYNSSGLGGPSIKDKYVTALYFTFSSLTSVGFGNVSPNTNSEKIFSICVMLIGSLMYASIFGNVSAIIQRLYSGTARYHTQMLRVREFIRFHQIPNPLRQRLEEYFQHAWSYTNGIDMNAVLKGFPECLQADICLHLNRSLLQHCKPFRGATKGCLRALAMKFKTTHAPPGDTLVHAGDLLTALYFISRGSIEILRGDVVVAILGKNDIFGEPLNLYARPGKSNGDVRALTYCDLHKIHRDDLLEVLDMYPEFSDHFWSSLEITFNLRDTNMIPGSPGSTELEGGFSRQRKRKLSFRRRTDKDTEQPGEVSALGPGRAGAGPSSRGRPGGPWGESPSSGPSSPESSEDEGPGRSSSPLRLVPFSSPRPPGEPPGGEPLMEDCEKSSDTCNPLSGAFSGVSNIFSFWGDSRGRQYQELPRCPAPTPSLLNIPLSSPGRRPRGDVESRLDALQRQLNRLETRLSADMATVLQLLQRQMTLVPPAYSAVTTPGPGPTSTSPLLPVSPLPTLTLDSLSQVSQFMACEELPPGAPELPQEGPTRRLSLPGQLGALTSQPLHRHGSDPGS

| SMILES | Ki (Orexin receptor type 2) | Ki [1] | activity at 10 min, 10 µM (CYP3A) | Ratio [2] | solubility kinetic [3] | Time (Mus musculus) | IC50 [4] |
| --- | --- | --- | --- | --- | --- | --- | --- |
| CCn1cc(OC[C@]2(c3ccccc3)C[C@@H]2C(=O)Nc2ccc(C#N)cn2)c(C)n1 | > 2000 nM | > 2000 nM |  |  |  |  |  |
| CCn1cc(OC[C@@]2(c3ccccc3)C[C@H]2C(=O)Nc2ccc(C#N)cn2)c(C)n1 | 8 nM | 171 nM | 93% | 0.9 | 64 µM (≈ 25.7 µg/mL) |  |  |
| Cc1ncc(OC[C@@]2(c3ccccc3)C[C@H]2C(=O)Nc2ccc(C#N)cn2)c(C)n1 | 49 nM | 2490 nM | 96% | 2.7 | 80 µM (≈ 32 µg/mL) |  |  |
| CCc1nc(C)ncc1OC[C@@]1(c2ccccc2)C[C@H]1C(=O)Nc1ccc(C#N)cn1 | 7 nM | 121 nM | 91% | 2.1 | 44 µM (≈ 18.2 µg/mL) |  |  |
| Cc1cnc(OC[C@@]2(c3ccccc3)C[C@H]2C(=O)Nc2ccc(C#N)cn2)c(C)n1 | 21 nM | 73 nM | 97% | 1.3 | 47 µM (≈ 18.8 µg/mL) |  |  |
| COCc1nc(C)ncc1OC[C@@]1(c2ccccc2)C[C@H]1C(=O)Nc1ccc(C#N)cn1 | 9 nM | 43 nM | 92% | 4 | 93 µM (≈ 39.9 µg/mL) |  |  |
| Cc1ncc(OC[C@@]2(c3ccccc3)C[C@H]2C(=O)Nc2ccccn2)c(C)n1 | 80 nM | 1020 nM | 99% | 1.9 |  |  |  |
| Cc1ncc(OC[C@@]2(c3ccccc3)C[C@H]2C(=O)Nc2cccnc2)c(C)n1 | 50 nM | 391 nM | 104% | 4.4 |  |  |  |
| Cc1ncc(OC[C@@]2(c3ccccc3)C[C@H]2C(=O)Nc2ccncc2)c(C)n1 | 163 nM | 1580 nM | 110% | 6 |  |  |  |
| Cc1ncc(OC[C@@]2(c3ccccc3)C[C@H]2C(=O)Nc2ccc(F)cn2)c(C)n1 | 7 nM | 137 nM | 87% | 1.7 | 92 µM (≈ 36.1 µg/mL) | 72.3 min | 7700 nM |
| Cc1ncc(OC[C@@]2(c3ccccc3)C[C@H]2C(=O)Nc2cccc(F)n2)c(C)n1 | 56 nM | 138 nM | 94% | 1.4 |  |  |  |
| Cc1ncc(OC[C@@]2(c3ccccc3)C[C@H]2C(=O)Nc2ccc(Cl)cn2)c(C)n1 | 2 nM | 39 nM | 88% | 1.3 |  | 68.2 min |  |
| Cc1ccc(NC(=O)[C@@H]2C[C@@]2(COc2cnc(C)nc2C)c2ccccc2)nc1 | 34 nM | 124 nM | 22% | 1.3 |  |  |  |
| Cc1ccnc(NC(=O)[C@@H]2C[C@@]2(COc2cnc(C)nc2C)c2ccccc2)c1 | 29 nM | 224 nM | 90% | 1.5 |  |  |  |
| Cc1ncc(OC[C@@]2(c3ccccc3)C[C@H]2C(=O)Nc2cc(C)c(F)cn2)c(C)n1 | 4 nM | 6 nM | 89% |  | 51 µM (≈ 20.7 µg/mL) | 67.1 min |  |
| COc1cc(NC(=O)[C@@H]2C[C@@]2(COc2cnc(C)nc2C)c2ccccc2)ncc1F | 6 nM | 3 nM | 86% | 1.6 |  |  |  |
| Cc1ncc(OC[C@@]2(c3ccccc3F)C[C@H]2C(=O)Nc2ccc(F)cn2)c(C)n1 | 17 nM | 81 nM | 77% | 1.4 |  |  | 5900 nM |
| Cc1ncc(OC[C@@]2(c3ccc(F)cc3)C[C@H]2C(=O)Nc2ccc(F)cn2)c(C)n1 | 8 nM | 39 nM | 85% | 1.3 |  |  | 2200 nM |
| Cc1ncc(OC[C@@]2(c3cc(F)cc(F)c3)C[C@H]2C(=O)Nc2ccc(F)cn2)c(C)n1 | 3 nM | 7 nM | 62% | 1.5 |  |  | 4800 nM |
| Cc1ncc(OC[C@@]2(c3ccc(F)c(F)c3)C[C@H]2C(=O)Nc2ccc(F)cn2)c(C)n1 | 4 nM | 14 nM | 75% |  |  |  |  |
| Cc1ncc(OC[C@@]2(c3cccc(F)c3)C[C@H]2C(=O)Nc2cc(C)c(F)cn2)c(C)n1 | 4 nM | 2 nM | 83% | 1.4 | 46 µM (≈ 19.5 µg/mL) |  | > 10000 nM |
| Cc1ccc(OCC2(c3ccccc3)CC2C(=O)Nc2ccc(C#N)cn2)c(C)n1 (racemic) | 222 nM | 938 nM | 34% |  | 22 µM (≈ 8.77 µg/mL) |  |  |
| Cc1cc(OCC2(c3ccccc3)CC2C(=O)Nc2ccc(C#N)cn2)cc(C)n1 (racemic) | > 2000 nM | > 2000 nM | 94% |  |  |  |  |
| Cc1nn(C)cc1OCC1(c2ccccc2)CC1C(=O)Nc1ccc(C#N)cn1 (racemic) | 204 nM | > 2000 nM | 85% |  | 85 µM (≈ 32.9 µg/mL) |  |  |
| CCn1cc(OCC2(c3ccccc3)CC2C(=O)Nc2ccc(C#N)cn2)c(C)n1 (racemic) | 10 nM | 391 nM | 84% | 1.5 | 78 µM (≈ 31.3 µg/mL) |  |  |
